Test results reported in ChEMBL document CHEMBL4819105, “Synthesis and activity of N-(5-hydroxy-3,4,6-trimethylpyridin-2-yl)acetamide analogues as anticolitis agents via dual inhibition of TNF-α- and IL-6-induced cell adhesions” (2021).
Activity calls are given as the source filed them. The rule behind the calls is not given here.

How the values were obtained:
[1] = Inhibition of TNF-alpha-induced cell adhesion in human U937 cells assessed as reduction in cell adhesion to HT-29 cells at 1000 uM relative to control; assay type: functional; settings: U-937
[2] = Inhibition of IL-6-induced cell adhesion in human U937 cells assessed as reduction in cell adhesion to HT-29 cells at 1000 uM relative to control; assay type: functional; settings: U-937
[3] = Inhibition of TNF-alpha-induced cell adhesion in human U937 cells assessed as reduction in cell adhesion to HT-29 cells at 1 uM relative to control; assay type: functional; settings: U-937
[4] = Inhibition of IL-6-induced cell adhesion in human U937 cells assessed as reduction in cell adhesion to HT-29 cells at 1 uM relative to control; assay type: functional; settings: U-937
Rattus norvegicus [5] = assay: Anti-colitis activity against TNBS-induced rat model of colitis assessed as increase in body weight at 300 mg/kg, po administered for 5 days and measured on day 5; assay type: functional, organism-based; settings: time 5.0 day
Summary of the method: (§1)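 Rat colitis induced by rectal TNBS. Test agents given orally once daily for 5 days. Read-outs are body weight, colon appearance (congestion, adhesion), and colon tissue weight/length. MPO in colon tissue was measured with an MPO assay kit. Groups were compared against mock control and vehicle-treated TNBS animals, with P < 0.05 taken as significant.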

Rattus norvegicus [6] = assay: Anti-colitis activity against TNBS-induced rat model of colitis assessed as decrease in congestion at 300 mg/kg, po administered for 5 days and measured on day 5; assay type: functional, organism-based; settings: time 5.0 day; summary of the method: as §1
Rattus norvegicus [7] = assay: Anti-colitis activity against TNBS-induced rat model of colitis assessed as decrease in adhesion at 300 mg/kg, po administered for 5 days and measured on day 5; assay type: functional, organism-based; settings: time 5.0 day; summary of the method: as §1
Rattus norvegicus [8] = assay: Anti-colitis activity against TNBS-induced rat model of colitis assessed as increase in colon weight at 300 mg/kg, po administered for 5 days and measured on day 5; assay type: functional, organism-based; settings: time 5.0 day; summary of the method: as §1
Rattus norvegicus [9] = assay: Anti-colitis activity against TNBS-induced rat model of colitis assessed as increase in colon length at 300 mg/kg, po administered for 5 days and measured on day 5; assay type: functional, organism-based; settings: time 5.0 day; summary of the method: as §1
Rattus norvegicus [10] = assay: Anti-colitis activity against TNBS-induced rat model of colitis assessed as decrease in MPO level in colon at 300 mg/kg, po administered for 5 days and measured on day 5; assay type: functional, organism-based; settings: time 5.0 day; summary of the method: as §1
Rattus norvegicus [11] = assay: Anti-colitis activity against TNBS-induced rat model of colitis assessed as increase in body weight at 1 mg/kg, po administered for 5 days and measured on day 5; assay type: functional, organism-based; settings: time 5.0 day; summary of the method: as §1
Rattus norvegicus [12] = assay: Anti-colitis activity against TNBS-induced rat model of colitis assessed as decrease in congestion at 1 mg/kg, po administered for 5 days and measured on day 5; assay type: functional, organism-based; settings: time 5.0 day; summary of the method: as §1
Rattus norvegicus [13] = assay: Anti-colitis activity against TNBS-induced rat model of colitis assessed as decrease in adhesion at 1 mg/kg, po administered for 5 days and measured on day 5; assay type: functional, organism-based; settings: time 5.0 day; summary of the method: as §1
Rattus norvegicus [14] = assay: Anti-colitis activity against TNBS-induced rat model of colitis assessed as increase in colon weight at 1 mg/kg, po administered for 5 days and measured on day 5; assay type: functional, organism-based; settings: time 5.0 day; summary of the method: as §1
Rattus norvegicus [15] = assay: Anti-colitis activity against TNBS-induced rat model of colitis assessed as decrease in MPO level in colon at 1 mg/kg, po administered for 5 days and measured on day 5; assay type: functional, organism-based; settings: time 5.0 day; summary of the method: as §1
Rattus norvegicus [16] = assay: Anti-colitis activity against TNBS-induced rat model of colitis assessed as increase in body weight at 1 mg/kg, po administered for 5 days and measured on day 5; settings: time 5.0 day
Rattus norvegicus [17] = assay: Anti-colitis activity against TNBS-induced rat model of colitis assessed as increase in body weight administered po for 5 days and measured on day 5; assay type: functional, organism-based; settings: dose 1-10 mg/kg, time 5.0 day; summary of the method: as §1
Rattus norvegicus [18] = assay: Anti-colitis activity against TNBS-induced rat model of colitis assessed as decrease in congestion at 1 to 10 mg/kg, po administered for 5 days and measured on day 5; assay type: functional, organism-based; settings: dose 1-10 mg/kg, time 5.0 day; summary of the method: as §1
Rattus norvegicus [19] = assay: Anti-colitis activity against TNBS-induced rat model of colitis assessed as decrease in adhesion at 1 to 10 mg/kg, po administered for 5 days and measured on day 5; assay type: functional, organism-based; settings: dose 1-10 mg/kg, time 5.0 day; summary of the method: as §1
Rattus norvegicus [20] = assay: Anti-colitis activity against TNBS-induced rat model of colitis assessed as increase in colon weight at 1 to 10 mg/kg, po administered for 5 days and measured on day 5; assay type: functional, organism-based; settings: dose 1-10 mg/kg, time 5.0 day; summary of the method: as §1
Rattus norvegicus [21] = assay: Anti-colitis activity against TNBS-induced rat model of colitis assessed as increase in colon length at 1 to 10 mg/kg, po administered for 5 days and measured on day 5; assay type: functional, organism-based; settings: dose 1-10 mg/kg, time 5.0 day; summary of the method: as §1
Rattus norvegicus [22] = assay: Anti-colitis activity against TNBS-induced rat model of colitis assessed as decrease in MPO level in colon at 1 to 10 mg/kg, po administered for 5 days and measured on day 5; assay type: functional, organism-based; settings: dose 1-10 mg/kg, time 5.0 day; summary of the method: as §1

| SMILES | inhibition at 1 µM [3] | inhibition at 1 µM [4] | other results |
| --- | --- | --- | --- |
| Nc1ccc(O)c(C(=O)O)c1 [MESALAMINE] | – | – | inhibition at 1000 µM [1]: 9.9%; inhibition at 1000 µM [2]: 1.7% |
| Cc1nc(NC(=O)Cc2ccc(F)cc2)c(C)c(C)c1O | 7.2% | 18.1% | – |
| Cc1nc(NC(=O)C(Cl)Cl)c(C)c(C)c1O | – | 52.7% | – |
| Cc1nc(NC(=O)C(Cl)c2ccccc2)c(C)c(C)c1O (stereo not drawn) | 36.6% | 22.5% | – |
| Cc1nc(NC(=O)C2CCCCC2)c(C)c(C)c1O | – | 56.7% | – |
| Cc1nc(NC(=O)COc2ccccc2)c(C)c(C)c1O | 10.8% | 11.4% | – |
| Cc1ccccc1CCC(=O)Nc1nc(C)c(O)c(C)c1C | 20.2% | 12.9% | – |
| Cc1nc(NC(=O)CCc2ccccc2F)c(C)c(C)c1O | 13.9% | 18% | – |
| CCCCCCCC(=O)Nc1nc(C)c(O)c(C)c1C | 61.5% | 54.8% | – |
| CCCCCCCCCCCC(=O)Nc1nc(C)c(O)c(C)c1C | – | 44.3% | – |
| O=C(O)c1cc(/N=N/c2ccc(S(=O)(=O)Nc3ccccn3)cc2)ccc1O | – | – | Activity (Rattus norvegicus [5]): Active; Activity (Rattus norvegicus [6]): Active; Activity (Rattus norvegicus [7]): Active; Activity (Rattus norvegicus [8]): Active; Activity (Rattus norvegicus [9]): Active; Activity (Rattus norvegicus [10]): Active |
| Cc1nc(NC(=O)C(C)(C)C)c(C)c(C)c1O | – | 21.1% | – |
| Cc1nc(NC(=O)Cc2cccc(Br)c2)c(C)c(C)c1O | 6.2% | 9.2% | – |
| Cc1nc(NC(=O)CC(C)C)c(C)c(C)c1O | 52.3% | 48% | – |
| Cc1nc(NC(=O)CCCCl)c(C)c(C)c1O | – | 17.8% | – |
| CCCCCCCCCCCCCCCC(=O)Nc1nc(C)c(O)c(C)c1C | 31.7% | 17.4% | – |
| Cc1nc(NC(=O)/C=C/c2ccccc2)c(C)c(C)c1O | 25.2% | 14.2% | – |
| Cc1nc(NC(=O)Cc2ccccc2)c(C)c(C)c1O | 56.6% | 50.2% | – |
| C[C@@H]1CCN(C(=O)CC#N)C[C@@H]1N(C)c1ncnc2[nH]ccc12 [TOFACITINIB] | 49.1% | 58.6% | – |
| Cc1nc(NC(=O)C(C)C)c(C)c(C)c1O | 64.2% | 53.9% | – |
| CCCC(=O)Nc1nc(C)c(O)c(C)c1C | 10% | 17.5% | – |
| Cc1nc(NC(=O)CCc2ccc(Cl)cc2)c(C)c(C)c1O | 30.6% | 20.8% | – |
| CC(=O)OCC(=O)Nc1nc(C)c(O)c(C)c1C | 6.8% | 9.7% | – |
| Cc1nc(NC(=O)C2CCCC2)c(C)c(C)c1O | – | 34.8% | – |
| Cc1nc(NC(=O)CCc2ccccc2)c(C)c(C)c1O | – | 69.6% | Activity (Rattus norvegicus [11]): Active; Activity (Rattus norvegicus [12]): Active; Activity (Rattus norvegicus [13]): Active; Activity (Rattus norvegicus [14]): Active; Activity (Rattus norvegicus [15]): Active; Activity (Rattus norvegicus [16]): Active |
| Cc1nc(NC(=O)CCc2ccc(Cl)cc2Cl)c(C)c(C)c1O | 41.5% | 35.9% | – |
| C=CCC(=O)Nc1nc(C)c(O)c(C)c1C | 31.9% | 21.3% | – |
| CC(=O)Nc1nc(C)c(O)c(C)c1C | 56% | 47.2% | Activity (Rattus norvegicus [17]): Dose-Dependent Effect; Activity (Rattus norvegicus [18]): Active; Activity (Rattus norvegicus [19]): Active; Activity (Rattus norvegicus [20]): Active; Activity (Rattus norvegicus [21]): Active; Activity (Rattus norvegicus [22]): Active |
| Cc1nc(NC(=O)CC(C)CC(C)(C)C)c(C)c(C)c1O (stereo not drawn) | – | 46.3% | – |
| Cc1nc(NC(=O)CCc2ccccc2Br)c(C)c(C)c1O | 35.3% | 22% | – |
